Assay outcomes as filed in PubChem BioAssay.
Compounds with a hit are over-represented: about 4.6% of the library has one in this group of screens.
ALR inh: human ALR oxidase inhibition via reduced H2O2; inhibition, % (no concentration beside the values); actives 3.8% (n = 290,000); purified ALR, DTT oxidation, H2O2 HRP-luminol luminescence; P55789;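 active = mean replicate inhibition above about 79%, with every replicate also reaching it, limit read from the data; inconclusive = only one of the two criteria met; inactive = mean below limit and not every replicate reaching it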
Target sequence (P55789 whole entry, looked up): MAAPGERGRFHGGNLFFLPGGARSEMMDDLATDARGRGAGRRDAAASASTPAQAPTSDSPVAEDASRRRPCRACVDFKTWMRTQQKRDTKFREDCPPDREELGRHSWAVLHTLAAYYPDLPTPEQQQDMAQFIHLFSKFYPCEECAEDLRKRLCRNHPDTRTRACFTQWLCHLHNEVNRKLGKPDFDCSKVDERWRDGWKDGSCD
HDAC3 inhib: blocks human histone deacetylase 3; actives 0.15% (n = 320,000); O15379; inhibition, % at 8.3 µM; recombinant HDAC3, fluorogenic peptide/trypsin coupled, fluorescence; AID 2718; in the data active = inhibition above about 26%, passing the limit was not always enough; inconclusive = no clear call, values can overlap the other calls
UCH37 DUB inh: inhibitors of human deubiquitinating enzyme UCH37 | Q9Y5K5 | purified proteasome/UCH37, Ub-AMC cleavage fluorescence | inhibition, % (concentration not given with the values) | actives 0.33% (n = 330,000);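 active = mean inhibition over replicate wells above about 20%, limit read from the data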;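 also: 0% = compound-free wells with enzyme and 100% = wells lacking proteasome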
Target sequence (Q9Y5K5 whole entry, looked up): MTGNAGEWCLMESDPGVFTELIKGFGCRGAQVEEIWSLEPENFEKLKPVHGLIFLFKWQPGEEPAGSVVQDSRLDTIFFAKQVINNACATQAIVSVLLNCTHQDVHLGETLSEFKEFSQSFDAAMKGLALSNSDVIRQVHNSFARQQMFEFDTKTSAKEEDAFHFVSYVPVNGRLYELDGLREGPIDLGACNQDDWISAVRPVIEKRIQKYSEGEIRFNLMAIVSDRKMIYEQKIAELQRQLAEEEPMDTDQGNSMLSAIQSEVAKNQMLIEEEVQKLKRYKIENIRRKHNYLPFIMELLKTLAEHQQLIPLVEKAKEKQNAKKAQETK
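System: Proteasome-associated human UCH37 deubiquitinase; Input: 0.15 nM proteasome in added enzyme buffer; Also added: Ub-AMC substrate from 1 µM stock; Incubation: 30 min compound-proteasome preincubation then 25 min substrate reaction, room temperature; Detection: fluorescence, ex 355 nm, em 460 nm; Read-out: % inhibition of Ub-AMC cleavage fluorescence; Benchmarks: no-proteasome and no-compound wells.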
FAS TE block: blocks the thioesterase domain of human fatty acid synthase | P49327 | recombinant FAS-TE, OMFH fluorogenic substrate, fluorescence endpoint | inhibition, % at 15 µM | actives 0.67% (n = 360,000) | AID 602261;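 active = compounds whose normalised, plate-corrected inhibition of enzyme fluorescence in the single-dose primary screen is 50% or more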;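 also: 0% = DMSO with enzyme and 100% = substrate without enzyme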
Rtt109 Vps75: blocks Candida albicans Rtt109/Vps75 acetyltransferase activity; purified Rtt109/Vps75, ThioGlo CoA-SH fluorescence, 4 h; inhibition, % at 34.9 µM; actives 0.16% (n = 330,000); AID 540336; Q5AAJ8;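 active = inhibition of at least 50% in every replicate; inconclusive = best replicate reaches 50% inhibition but some replicates fall short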
M18AAP inhibitor: PfM18AAP enzyme inhibition; recombinant PfM18AAP, H-Glu-NHMec fluorogenic cleavage; inhibition, % at 7.35 µM; actives 1.2% (n = 290,000); AID 1822;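 active = inhibition above the campaign mean inhibition over all tested compounds plus 3 SD, cut at about 28% in these data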;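 also: 0% = plate median of test compound wells and 100% = 2 mM ZnCl2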
Active calls of the source: *; ? = inconclusive; / = not tested or not shown.

SMILES	ALR inh	HDAC3 inhib	UCH37 DUB inh	FAS TE block	Rtt109 Vps75	M18AAP inhibitor
Nc1ccc(OC(=O)Nc2ccc(O)cc2)cc1	99.2*	5.6	1.9	-2.6	4.7	14.5
Cc1onc(-c2ccccc2)c1C(=O)NN=Cc1cc(Br)c(Br)o1	/	/	0.7	/	/	/
COC(=O)CSc1[nH]c2ccccc2c1[N+](=O)[O-]	99.7*	8.3	7.6	-24.4	-111.9	-3.9
Cc1cc(C(=O)NN=Cc2ccccc2)c(C)o1	/	/	1.7	/	/	/
O=C(O)c1ccc(N/N=C/c2c[nH]c3ccccc23)cc1	98.4*	-5.2	/	-3.4	-14.8	-24.7
O=S(=O)(c1ccc2c(c1)CCN2)N1CCOCC1	77.7*	3.7	-0.2	-12.1	6.8	/
NC(=NOC(=O)c1ccc([N+](=O)[O-])cc1)c1cccnc1	/	/	5.0	/	/	/
COc1cccc2cccc(C=Nn3cnnc3)c12	/	/	-108.1	/	/	/
Cc1noc(NS(=O)(=O)c2ccc(NC(=O)c3cnc4n(c3=O)CCS4)cc2)c1C	98.7*	7.7	11.4	-4.7	17.7	9.3
c1ccc(-c2nnc(-c3ccco3)o2)cc1	5.9	-25.4	0.4	-5.4	-8.7	8.6
COc1ccccc1NC(=O)Nc1ccccc1C#N	-10.8	-5.0	-70.5	-4.9	-6.7	0.1
Cc1nnc(SCC(=O)Nc2nccs2)n1N	-2.4	4.7	2.0	-5.9	26.0	/
COc1cccc(N2CCN(Cc3cccnc3)CC2)c1	91.5*	2.1	-1.1	-4.6	-2.7	4.7
CCCc1ccc(-c2cc(N)n[nH]2)cc1	98.9*	-2.3	1.9	-5.1	11.8	-2.3
COc1cc(C(=O)Oc2ccc(C=NNC(=O)c3ccncc3)cc2)cc(OC)c1OC	/	/	3.6	/	/	/
COc1cccc(NC(=O)CSc2nc3c(c(=O)n2C)SC(C)C3)c1 (centres undefined)	98.6*	5.3	6.8	-2.8	-3.9	4.0
Cc1ccccc1NC(=O)CSc1nnc(C)c2ccccc12	96.3*	-0.6	6.6	-3.5	5.0	4.0
O=C1CSC(c2ccccc2)N1c1ccc([N+](=O)[O-])cc1 (centres undefined)	98.6*	1.9	3.6	6.2	-0.4	-6.0
COC(=O)/C(C#N)=C/c1c(N2CCN(Cc3ccc4c(c3)OCO4)CC2)nc2c(C)cccn2c1=O	/	6.8	0.1	-6.1	-13.9	-14.7
CCN(CC)S(=O)(=O)c1cccc(-c2nnc(SCc3nc4ccccc4s3)o2)c1	-26.0	0.0	0.3	18.1	5.8	-9.0
O=C(c1ccc2c(c1)OCO2)N1CCN=C1SCc1cccnc1	97.6*	0.8	7.3	-5.8	-37.4	4.3
O=C(CCc1c[nH]c2ccccc12)N1CCN(c2ccc(F)cc2)CC1	41.8	7.4	0.3	3.1	5.1	-2.2
CCN(CC)c1ccc(C=Nn2c(C)nc3ccccc3c2=O)cc1	/	/	-0.6	/	/	/
CN=c1scc(C)n1/N=C/c1cc(Br)c(O)c(OC)c1	99.0*	4.3	/	-2.8	-0.9	28.0*
CC(C)(C)S(=O)(=O)N1C[C@@H]2CC/C=C\C/C(c3ccccc3)=C\2[C@H]1CCO	/	/	20.5*	2.8	-0.9	/
SMILES	ALR inh	HDAC3 inhib	UCH37 DUB inh	FAS TE block	Rtt109 Vps75	M18AAP inhibitor
CC(=NN=C(N)SC1CC(=O)N(c2ccccc2)C1=O)c1cccs1 (centres undefined)	/	/	8.0	/	/	/
CC(=O)Nc1ccc(O)cc1	99.4*	4.8	2.3	-2.8	-3.8	/
Nn1c(Cc2cccc3ccccc23)nnc1SCc1ccccc1Cl	86.9*	-5.8	-3.3	-0.1	1.7	9.4
O=C(O)COc1ccc(C=Nn2c(COc3ccccc3)nc3ccccc3c2=O)cc1	/	/	4.8	/	/	/
CC1CCN(C(=S)c2ccc(O)cc2)CC1	95.6*	0.7	1.0	-6.1	11.7	9.1
O=C(CSc1ccc(-c2ccccc2)nn1)c1cccs1	91.9*	-1.1	4.0	10.4	4.7	2.0
Cc1nn(Cc2ccc(Cl)cc2)c(Cl)c1C=NNC(=O)CNc1ccccc1F	/	/	-0.9	/	/	/
CCc1ccc(NC(=Nc2nc(C)cc(C)n2)NC(C)=O)cc1	/	/	2.4	/	/	/
Cc1ccc(C=c2sc3n(c2=O)CN(c2cccc(Br)c2)CN=3)o1	/	/	0.4	/	/	/
Cc1ccc(C2=NC(=O)/C(=C/c3cc(O)c(O)c(Br)c3)S2)cc1	/	/	7.6	31.2	-1.8	48.4*
CCOC(=O)C(=NNc1cccc(C(F)(F)F)c1)N1CCOCC1	/	/	5.3	/	/	/
CCOC(=O)c1c(NC(=O)CSc2ncn[nH]2)sc(C(=O)NC)c1C	-7.2	1.6	-0.2	-7.4	-2.3	27.1
Cn1cccc1CC(=O)NN=Cc1ccc(C(C)(C)C)cc1	/	/	3.8	/	/	/
CCn1c(SCC(=O)NN=Cc2ccc(C)s2)nc2ccccc21	/	/	5.3	/	/	/
Cc1ccc(NN=Cc2ccc(N3CCOCC3)cc2)cc1C	/	/	0.2	/	/	/
CC(C)(C)C1CCC(=NNc2nc3ccccc3[nH]2)CC1 (centres undefined)	98.0*	-11.0	-8.8	-61.0	19.0	17.3
O=C(NNc1nc2ccccc2s1)Nc1ccccc1	57.3	1.2	/	-6.2	2.6	29.0*
O=C(CON=C1CCCc2nonc21)Nc1ccccc1Cl	/	/	-1.2	/	/	/
O=C(O)COc1ccc(C=NO)cc1Br	/	/	2.0	/	/	/
COCCn1c(=NC(=O)CSC(C)=O)sc2cc(OC)ccc21	97.7*	2.5	4.1	-0.4	4.7	15.2
COc1ccc(N=C2NC(=O)CS2)c([N+](=O)[O-])c1	-6.2	1.1	4.1	-3.9	-2.1	-10.4
Clc1nc(Nc2ccccc2)nc(Nc2ccccc2)n1	10.5	-0.5	5.1	18.9	50.2*	-2.8
Cc1ccc(C)c(N2CCN(C(=O)C3CCCN(S(=O)(=O)c4cnc[nH]4)C3)CC2)c1 (centres undefined)	97.0*	-10.2	4.1	-22.6	1.4	-1.0
O=C(O)CN1C(=O)/C(=C\c2cc(Br)ccc2OCc2ccccc2Cl)SC1=S	8.1	5.0	14.6	31.0	25.0	10.6
CCOC(=O)[C@@H]1[C@H]2COc3ccc(Br)cc3[C@@H]2N2C(=O)N(c3ccc(Br)cc3)C(=O)[C@]12C	-27.0	-1.5	1.5	72.3*	-3.8	-0.3
O=C(O)c1ccc2c(c1)C(=O)/C(=C/c1ccccc1)C2=O	-5.8	-0.3	22.0*	-8.9	7.9	10.1
C[C@](N)(Cc1ccc(O)c(O)c1)C(=O)O	/	/	4.0	-4.0	-5.0	65.0*
COc1cccc(C(=O)N2CCN=C2SCc2cccnc2)c1OC	99.8*	-2.3	2.1	-4.2	-15.6	-4.6
COc1ccccc1NS(=O)(=O)c1ccc(C(=O)Nc2ncccc2O)cc1	1.8	79.2*	4.9	-0.6	6.2	/
